Measured values published in ChEMBL document CHEMBL4033757, “Efficient Divergent Synthesis of New Immunostimulant 4″-Modified α-Galactosylceramide Analogues” (ACS Med Chem Lett, 2017).
The source made the active and inactive calls.

Tests used:
Mus musculus [1] = experiment: Immunostimulatory activity in C57BL/6 mouse assessed as induction of IFNgamma levels in serum at 2.0 x 10^-4 […], ip measured after 16 hrs by ELISA; assay type: functional, organism-based
Procedure, shortened: (§1)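 C57BL/6 mice dosed intraperitoneally with 5 μg glycolipid per animal (stated as 2.0 × 10–4 […]). Serum collected and cytokines quantified by ELISA: IFN-γ at 16 h post-injection, IL-4 at 4 h post-injection.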

iNKT = experiment: Immunostimulatory activity in human iNKT cells cocultured with HeLa CD1d cells assessed as induction of IFNgamma levels at 0.01 to 1 nM after 24 hrs by ELISA; assay type: functional, cell-based
Procedure, shortened: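 Human iNKT cells cocultured with HeLa cells expressing CD1d plus glycolipid at varying concentrations. After 24 h incubation, IFN-γ in the culture measured by ELISA.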

Mus musculus [2] = experiment: Immunostimulatory activity in C57BL/6 mouse assessed as induction of IL-4 levels in serum at 2.0 x 10^-4 […], ip measured after 4 hrs by ELISA; assay type: functional, organism-based; procedure, shortened: as §1

Measured: Activity

CCCCCCCCCCCCCCCCCCCCCCCCCC(=O)N[C@@H](CO[C@H]1O[C@H](CO)[C@H](OC(=O)Nc2cccc3ccccc23)[C@H](O)[C@H]1O)[C@H](O)[C@H](O)CCCCCCCCCCCCCC
active: all assays above

C=C1[C@@H](CO)O[C@H](OC[C@H](NC(=O)CCCCCCCCCCCCCCCCCCCCCCCCC)[C@H](O)[C@H](O)CCCCCCCCCCCCCC)[C@H](O)[C@H]1O
active: all assays above

CCCCCCCCCCCCCCCCCCCCCCCCCC(=O)N[C@@H](CO[C@H]1O[C@H](CO)[C@H](O)[C@H](O)[C@H]1O)[C@H](O)[C@H](O)CCCCCCCCCCCCCC
active: all assays above

CCCCCCCCCCCCCCCCCCCCCCCCCC(=O)N[C@@H](CO[C@H]1O[C@H](CO)[C@H](OC)[C@H](O)[C@H]1O)[C@H](O)[C@H](O)CCCCCCCCCCCCCC
active: all assays above

CCCCCCCCCCCCCCCCCCCCCCCCCC(=O)N[C@@H](CO[C@H]1O[C@H](CO)[C@H](OCc2ccc(Cl)cc2)[C@H](O)[C@H]1O)[C@H](O)[C@H](O)CCCCCCCCCCCCCC
active: all assays above

CCCCCCCCCCCCCCCCCCCCCCCCCC(=O)N[C@@H](CO[C@H]1O[C@H](CO)[C@@H](NC(=O)Nc2cccc3ccccc23)[C@H](O)[C@H]1O)[C@H](O)[C@H](O)CCCCCCCCCCCCCC
active: all assays above
